A selection: hits, their analogues and other compounds. The true share with any hit is near 2.5%.
MC4R ag barr – activates human MC4R beta-arrestin recruitment; activation, % at 8.9 µM; P32245; U2OS MC4R beta-arrestin complementation, luminescence; percent of melanotan II response, DMSO zero; 0.98% of 360,000 active;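 active means activation above a per-plate cutoff, the mean activation of sample wells on that plate plus 3 SD, cut at about 8% in these data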
Target sequence (P32245 whole entry, looked up): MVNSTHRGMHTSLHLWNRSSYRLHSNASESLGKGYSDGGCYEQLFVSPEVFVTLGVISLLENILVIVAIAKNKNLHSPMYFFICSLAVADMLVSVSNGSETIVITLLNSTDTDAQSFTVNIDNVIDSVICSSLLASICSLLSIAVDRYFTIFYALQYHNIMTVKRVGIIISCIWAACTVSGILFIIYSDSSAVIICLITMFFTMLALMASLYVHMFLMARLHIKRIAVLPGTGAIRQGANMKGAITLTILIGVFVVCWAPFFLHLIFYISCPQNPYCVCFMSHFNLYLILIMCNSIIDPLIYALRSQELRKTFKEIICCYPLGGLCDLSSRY
NTR1 ag – NTR1 (human) agonism; NTR1-U2OS beta-arrestin-GFP spot imaging, agonist mode; activation, % at 20 µM; 0.17% of 330,000 active; AID 493036;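 active means activation at or above 40% of the spot to cytoplasm intensity ratio, with at least 20 cells analyzed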;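 further: 0% = DMSO without peptide and 100% = 100 nM NTR1 peptide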
sPLA2-III inh – Inhibits HGIII-sPLA2 liposome hydrolysis, primary screen; Q9NZ20; QFRET BODIPY PC-A2 liposome hydrolysis, fluorescence; inhibition, % at 12.2 µM; 0.56% of 370,000 active; AID 743126;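 active means inhibition above mean plus 3 SD of compounds lying within the high and low control bounds, cut at about 19% in these data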;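 further: 0% = median of test compound wells and 100% = no enzyme DMSO wells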
MC4R antagonist – antagonists of human melanocortin 4 receptor (MC4R); P32245; MC4R-expressing cells, MTII-stimulated cAMP, LANCE TR-FRET; inhibition, % at 6.5 µM; 0.48% of 360,000 active;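 active means inhibition above its plate's cutoff, the mean of tested wells on that plate plus 3 SD, cut at about 29% in these data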;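 further: 0% = Melanotan II alone and 100% = Melanotan II plus saturating MCL0020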
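Material – human MC4R-expressing U2OS cells · Repeats – no replicates · Detection – TR-FRET with Eu-cAMP and labeled anti-cAMP, 671 nm · Times – compound 30 min, challenge 1 h, detection 1 h · Compound – single nominal compound dose of 6.5 µM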
Bfl-1 A1 inh – inhibitors of the anti-apoptotic protein A1, read as caspase activation. caspase activation, % (test concentration not listed). MEF A1-2A-BIM cells, Caspase-Glo 3/7 luminescence, 3 h; percent of clofoctol response, vehicle zero. 0.066% of 330,000 active;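 active means over half of replicate activation scores above 10%, or exactly half above 10 with the replicate mean above 10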
Granule exo inh – blocks lytic granule exocytosis; inhibition, % at 10 µM; 0.66% of 360,000 active; AID 651702; TALL-104 LAMP-1 surface exposure, flow cytometry; cells stimulated with thapsigargin and PMA;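 active means inhibition above about 55%, limit read from the data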
sPLA2 confirm – human GIII-sPLA2 inhibition, confirmation. shares compounds with sPLA2-III inh. recombinant hGIII-sPLA2, BODIPY PC-A2 QFRET fluorescence. inhibition, % at 12.2 µM. 34% of 2,000 active;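 active means mean inhibition across triplicates above the hit cutoff set in the earlier primary screen, cut at about 19% in these data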;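 further: 0% = enzyme with DMSO and 100% = DMSO wells lacking enzyme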
535nm interf – optically interferes with 535nm fluorescence in sPLA2 counter-screen; shares compounds with sPLA2-III inh; BODIPY FL product fluorescence interference, QFRET; 8.5% of 2,000 active; inhibition, % at 12.2 µM; AID 743282;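 active means average inhibition above the solvent-only control mean plus 3 SD, cut at about 6% in these data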;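 further: 0% = DMSO with substrate plus product and 100% = DMSO with substrate alone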
BODIPY interf DR – counter-screen for HGIII-sPLA2 inhibitors: 535nm fluorescence interference, dose response; shares compounds with sPLA2-III inh; BODIPY FL product fluorescence interference, cell-free; IC50, µM; 240 tested, under 10 active; AID 743455;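 active means IC50 at or below 10 µM; inactive means IC50 above 10 µM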
* hit, by the source's call; ? = inconclusive; nt = no result given; ! = a repeat was not active.

SMILES | MC4R ag barr | NTR1 ag | sPLA2-III inh | MC4R antagonist | Bfl-1 A1 inh | Granule exo inh | sPLA2 confirm | 535nm interf | others
COC(=O)[C@@]12C[C@@H](CC(=O)NCc3ccc(C)o3)C(=O)N(CCc3ccc(OC)c(OC)c3)C1=CCC(C)(C)C2 | nt | nt | -10 | nt | nt | 4 | nt | nt
CCCC(=O)NC(c1ccc(C(C)C)cc1)c1ccc2cccnc2c1O (stereo unspecified) | -2 | 1 | 20* | 17 | -1 | 9 | 18 | -12
O=c1cc(-c2ccc(O)c(O)c2)oc2cc(O[C@@H]3O[C@H](CO)[C@@H](O)[C@H](O)[C@H]3O)cc(O)c12 | -1 | -2 | nt | -9 | -6 | 4 | nt | nt
COc1ccc(C(=O)N(CC(=O)Nc2sc(C)c(C)c2C(N)=O)C2CCCC2)cc1 | -1 | 1 | -7 | 16 | 0 | ? | nt | nt
COc1ccc(CNC(=O)/C=C/c2ccc(OCCCF)cc2)cc1OC | -1 | 0 | 1 | -1 | 3 | -4 | nt | nt
CC(C)(C)c1ccc(-c2nnc(SCC(=O)Nc3ccc(S(=O)(=O)Nc4nccs4)cc3)n2Cc2ccco2)cc1 | nt | nt | 0 | nt | nt | nt | nt | nt
CCCOc1ccc(C(=O)NNC(=S)NC(=O)c2ccccc2[N+](=O)[O-])cc1 | -3 | 4 | 21* | 9 | 1 | -5 | 31* | -4
Cc1cccc(C(=O)NC(=S)NNC(=O)c2ccc(Cl)cc2)c1 | -6 | nt | 24* | 15 | 0 | 16 | 40* | 5 | BODIPY interf DR=>122
COc1ccc(NC(=O)NNC(=O)c2ccc3ccccc3c2O)cc1OC | -2 | -1 | 28* | 5 | 0 | -3 | 28* | 1 | BODIPY interf DR=>122
Cc1ccc(C)c(NC(=S)Nc2ncccc2C)c1 | -1 | 1 | 19* | 9 | -4 | -1 | 10 | -8
COc1ccc(CN2C(=O)[C@@](O)(c3cccn3C)c3cc(F)ccc32)cc1 | nt | nt | -12 | nt | nt | nt | nt | nt
CC(=O)Nc1cc(-c2cccc(NS(C)(=O)=O)c2)cn2c(-c3ccc(F)c(Cl)c3)cnc12 | 2 | nt | -15 | 17 | nt | -6 | nt | nt
CC(C)C(=O)Nc1ccc(C(=O)NNC(=S)NC(=O)c2ccccc2[N+](=O)[O-])cc1 | -3 | -2 | 21* | -7 | 2 | -1 | 18 | -4
COc1ccc(CNCC#Cc2ccc(C(F)(F)F)cc2)c(OC)c1 | nt | nt | 1 | nt | nt | nt | nt | nt
NC(=O)C1(Nc2ccc(-c3ccc(Cl)cc3)cc2)CCCC1 | 0 | nt | 22* | 21 | nt | 5 | 11 | -1
Cc1ccc(-n2[nH]c(C)c(C=Nc3ccc(S(=O)(=O)N4CCOCC4)cc3)c2=O)c(C)c1 | nt | -2 | 22* | nt | 0 | nt | 8 | -12
O=c1cc(-c2ccccc2)[nH]n1-c1nc2ccccc2[nH]1 | 0 | -1 | 19* | -2 | -10 | -1 | 14 | -1
Cn1c(CBr)c(C(=O)c2ccc([N+](=O)[O-])cc2)c(=O)n(C)c1=O | -1 | 1 | 22* | 15 | 1 | -4 | 5 | -4
COC(=O)[C@]12C[C@H](CC(=O)NCc3ccc(C)o3)C(=O)N(Cc3ccc4c(c3)OCO4)C1=C[C@H](C(C)C)O[C@@H]2C1CC1 | nt | nt | -5 | nt | nt | nt | nt | nt
Cc1ccc([N+](=O)[O-])c(-c2n[nH]c(=S)n2-c2cccc(Cl)c2)c1 | -2 | 0 | 31* | 12 | 1 | 0 | 22* | 6.6*
CCN(CC)c1ccc(C(=C2C=CC(=[N+](CC)CC)C=C2)c2ccc(N(CC)CC)cc2)cc1 | -10 | nt | 60* | -24 | nt | 0 | 61* | -15 | BODIPY interf DR=>122
CCc1cc2c(nc1CC)CCCN2S(=O)(=O)c1c(C)noc1C | nt | nt | 8 | nt | nt | nt | nt | nt
N=c1c2c(ccn1CCCc1ccccc1)Oc1ccc3ccccc3c1C2c1ccccc1 (stereo unspecified) | nt | nt | -4 | nt | nt | nt | nt | nt
COc1ccc2c(CCN3C(=O)c4ccccc4C3=O)c(-c3c(CCN4C(=O)c5ccccc5C4=O)c4ccccc4n3C(=O)OC(C)(C)C)[nH]c2c1 | nt | nt | 0 | nt | nt | nt | nt | nt
CCOC(=O)c1c(C)n(-c2ccc(C)cc2)c2ccc(OCC(O)CNCCCO)cc12 (stereo unspecified) | 3 | 4 | -16 | 2 | 1 | 2 | nt | nt
SMILES | MC4R ag barr | NTR1 ag | sPLA2-III inh | MC4R antagonist | Bfl-1 A1 inh | Granule exo inh | sPLA2 confirm | 535nm interf | others
O=C(NCC(c1ccccc1)c1ccccc1)[C@H](Cc1c[nH]c2ccccc12)NC1(C(=O)NC2CCCCC2)CCN(Cc2ccccc2)CC1 | nt | nt | -37 | nt | nt | nt | nt | nt
CCNC(=O)c1c(NC(=O)C2COc3ccccc3O2)sc2c1CCCC2 (stereo unspecified) | 3 | 4 | 4 | 0 | -1 | -1 | nt | nt
COc1ccc(CCN2CCCn3c2nc2c3c(=O)n(CC(C)C)c(=O)n2C)cc1OC | 0 | 2 | 24* | 4 | 1 | -2 | 13 | -17
COc1ccc(C(C)(C)C)cc1NC(=S)NCCN1CCOCC1 | -2 | 0 | 20* | 7 | 1 | -4 | 12 | -6
CCOC(=O)c1sc(=S)n(-c2ccc(OC)cc2)c1N | 1 | 1 | 25* | -1 | -1 | -5 | 15 | -1
COc1ccc(C(=O)NC(=S)Nc2cccc(NC(=O)c3ccco3)c2)cc1[N+](=O)[O-] | -1 | 4 | 28* | -5 | 0 | -2 | 10 | 2
Cc1cc(NCc2cccnc2)nc(N)n1 | 1 | 1 | -1 | -1 | -1 | -2 | nt | nt
Cc1ccccc1NC(=O)Nc1ccccn1 | 1 | 1 | 20* | 10 | -2 | -2 | 0 | -4
O=C(N/N=C/c1ccc(OCc2ccccc2)cc1)c1ccco1 | 0 | 2 | -2 | 0 | -4 | 4 | nt | nt
CCOc1ccc(CSC(=N)N)cc1[N+](=O)[O-] | -1 | 0 | 22* | 0 | 1 | -4 | 2 | 0
COc1ccc(C2CC(=O)C(c3ccccc3C)=CN2Cc2ccccc2)cc1 (stereo unspecified) | nt | nt | -2 | nt | nt | nt | nt | nt
CCOC(=O)[C@@]12CCC3=C1N(CCC3)C(=O)[C@H](CC(=O)N1CCC(c3ccccc3)CC1)C2 | nt | nt | 3 | nt | nt | nt | nt | nt
CN(C)c1cccc2c1C(=O)c1ccccc1C2=O | -2 | 0 | 25* | -13 | 2 | -1 | 33* | 6.6*
CCC[C@@H](CN1CCC[C@H]1CN1C(N)=NC[C@@H]1Cc1ccccc1)N1C[C@@H](Cc2ccccc2)N(CCc2ccc(Cl)c(Cl)c2)C1=N | 1 | 3 | -2 | 18 | 1 | -1 | nt | nt
O=S(=O)(Nc1cccnc1)c1cccc(C(F)(F)F)c1 | -1 | 0 | -3 | 6 | 0 | 10 | nt | nt
CC(c1ccccc1)N(NC(=O)C(O)(c1ccccc1)c1ccccc1)C(=O)c1ccccc1 (stereo unspecified) | 0 | -1 | 22* | -3 | 0 | 12 | 13 | -19
CC(C)c1ccc2c(c1)CC[C@H]1[C@](C)(CN)CCC[C@]21C | 1 | nt | 21*! | -2 | nt | 10 | 21* | -28

From PubChem BioAssay
